# From PubChem BioAssay
# Hits are enriched below; roughly 2.7% of the tested compounds scored in any of these assays.
# ABCB1 block = blocks JC-1 efflux by human ABCB1 transporter; P08183; CCRF-Adr cells, flow cytometry; inhibition, % at 6.6 µM; hit rate 0.067% among 190,000; AID 1326; in the data active = inhibition above about 40%;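 note: 0% = vehicle and 100% = reference inhibitor; higher value means more JC-1 retained so stronger ABCB1 efflux block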
# DTT redox prof = compounds producing H2O2 with reducing agent – biochemical, NIH compound library profiling, artefact control for MLSCN library redox annotation, primary screen; activation, % at 10 µM; hit rate 0.03% among 200,000; AID 878; DTT-dependent redox cycling H2O2, phenol red/HRP absorbance; 100% = 100 µM peroxide control, 0% = buffer;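 active = activation of at least 50% relative to the plate's high and low controls in the primary single-dose screen; inactive = activation below 50%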;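 note: compound incubated with DTT at 0.8 mM final as the reducing agent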
# FLuc inh counter = counter-screen for luciferase assay inhibitors: firefly luciferase inhibition; P08659; ATPLite firefly luciferase biochemical luminescence, 10 min; inhibition, % at 10 µM; hit rate 1.5% among 200,000;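 active = inhibition above about 50% when tested at 10 µM, limit read from the data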
# Target sequence (P08659 whole entry, looked up): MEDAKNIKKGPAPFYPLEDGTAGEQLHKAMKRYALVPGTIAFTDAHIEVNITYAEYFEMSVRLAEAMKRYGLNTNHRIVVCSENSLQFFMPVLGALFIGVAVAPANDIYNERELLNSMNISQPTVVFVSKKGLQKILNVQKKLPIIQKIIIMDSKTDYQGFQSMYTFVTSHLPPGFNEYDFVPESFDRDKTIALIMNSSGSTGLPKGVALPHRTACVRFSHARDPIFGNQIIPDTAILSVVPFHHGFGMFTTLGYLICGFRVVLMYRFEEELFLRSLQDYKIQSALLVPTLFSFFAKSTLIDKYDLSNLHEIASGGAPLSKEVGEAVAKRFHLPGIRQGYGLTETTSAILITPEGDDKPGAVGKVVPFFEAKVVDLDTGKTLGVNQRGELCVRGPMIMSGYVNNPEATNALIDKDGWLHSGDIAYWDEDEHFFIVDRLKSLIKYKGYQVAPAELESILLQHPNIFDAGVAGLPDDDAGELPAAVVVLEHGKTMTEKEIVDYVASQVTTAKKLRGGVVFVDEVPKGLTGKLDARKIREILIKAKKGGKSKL
# FLuc act counter = affects firefly luciferase, flagging false hits in luciferase stimulation screens. ATPlite luciferase biochemical, luminescence, 10 min; 0 = ATP-free wells, 1 = DMSO control. activation factor at 10 µM. 200,000 tested, under 10 active. AID 1027;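 active = luciferase activation factor, scaled between plate controls, of at least 2 with compound at 10 µM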
#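 System: luciferase plus luciferin reagent, cell-free; medium: PBS as buffer for the ATP substrate; dosing: test compounds dosed from 2 mM stocks in 100% DMSO; timing: 10 min post-reagent at room temperature; measured by: luminescence measurement of luciferase light output; evaluation: luciferase activation, seen as luminescence increase over controls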
# Measles CPE = protection of cells from measles virus; hit rate 1.5% among 140,000; AID 841; Measles virus-infected cells, CPE protection, absorbance; protection (pct of control), % at 4 µM; in the data active = protection mostly above about 24%, no sharp cut-off; inactive = mostly below about 26%
# ABCG2 inh = human ABCG2 inhibition, ABCB1 as counter-screen; Q9UNQ0; IgMXP3 cells, JC-1 efflux, flow cytometry; AID 1325; inhibition, % at 6.6 µM; hit rate 0.1% among 190,000;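 active = inhibition above 80%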;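 note: 0% = DMSO and 100% = nicardipine control wells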
#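 Assay system – ABCG2 IgMXP3 and barcoded ABCB1 CCRF-Adr cell mix · Input – 3 million cells/mL in well · Reagent – JC-1 fluorescent substrate · Compound – single test compound dose, 6.6 µM final · Timing – 10 min exposure at 25 °C with rotation, no wash · Detection – flow cytometry of retained JC-1 fluorescence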
# * hit, by the source's call; . = no result given.
SMILES,ABCB1 block,DTT redox prof,FLuc inh counter,FLuc act counter,Measles CPE,ABCG2 inh
CCCCCCn1c(-c2ccco2)nc2oc3cc(OC)ccc3c(=O)c2c1=O,1.3,2.1,1.4,1,1.8,13.2
COc1ccc(N2CCN(C(=O)c3ccc(NS(=O)(=O)c4cccc(F)c4)cc3)CC2)cc1,0.5,-2.5,-1.8,1,18.8*,12.9
Cc1cc(C)cc(OCC(=O)OCC(=O)Nc2c(C)n(C)n(-c3ccccc3)c2=O)c1,0.1,-0.5,0.0,1,.,-1.2
O=C(NCc1ccco1)C(=O)NCC1OCCN1S(=O)(=O)c1ccc(F)cc1 (configuration not stated),-0.2,0.6,-11.9,1.1,49.5*,0.4
O=C(NCC(c1cccs1)N1CCOCC1)c1ccccc1NS(=O)(=O)c1ccc(Cl)c([N+](=O)[O-])c1 (configuration not stated),-0.1,0.2,-4.0,1,5.6,1.4
CCCCN(C(=N)N1CCCCC1)c1nc(C)c([N+](=O)[O-])c(=O)[nH]1,0.3,0.4,-6.7,1.1,15.7,-0.2
CC1CCCCN1c1nnc(NC(=O)c2cc(-c3ccc(Br)cc3)on2)s1 (configuration not stated),0.1,0.3,-4.9,1,2.3,-0.6
Cc1ccccc1C(=O)N/N=C/c1ccncc1,0.5,-7.5,5.9,0.9,2.5,3.4
Cc1cc2ncc(-c3ccc(Cl)cc3)c(N)n2n1,-0.2,-0.3,57.7*,0.4,8.1,-1.3
CC(C)CC(c1nnnn1C1CCCCC1)N1CCN(c2ncccn2)CC1 (configuration not stated),0.9,1.2,-0.1,1,4.2,28.6
O=C(/C(C=Nc1ccc(Br)cc1)=C(/O)c1ccco1)C(F)(F)F,0.2,0.4,65.7*,0.3,8.0,3.3
CN(c1ccc(OCC(=O)OCC(=O)Nc2c(F)c(F)c(F)c(F)c2F)cc1)S(=O)(=O)c1ccc(F)cc1,-0.1,-0.5,-6.9,1.1,8.5,2.0
CCc1ccc(C(=O)COC(=O)c2cccs2)cc1,0.6,0.3,87.0*,0.1,7.4,3.3
Cc1ccc(NC(=O)COC(=O)Cn2cnc3c2c(=O)n(C)c(=O)n3C)cc1Cl,0.3,-0.1,-6.8,1.1,.,2.6
CN(C)S(=O)(=O)c1ccc(S(=O)(=O)N2CCN(CCC#N)CC2)cc1,0.6,-2.1,-0.1,1,15.1,8.2
Cc1nc2ccccn2c1C(=O)NN=C1C2CC3CC(C2)CC1C3,0.1,-0.1,-4.6,1,37.5*,2.9
Cc1cc(-c2cn3ccccc3n2)c(C)n1-c1ccccc1,0.1,-0.1,93.8*,0.1,.,0.7
Cc1c(N=C2SC(CC(=O)Nc3ccccc3)C(=O)N2CCN2CCOCC2)c(=O)n(-c2ccccc2)n1C (configuration not stated),0.1,0.2,-0.6,1,.,6.9
CCS(=O)(=O)c1ccc2oc(SCC(=O)NC3CCCC(C)C3C)nc2c1 (configuration not stated),2.7,-0.1,1.5,1,18.7*,10.5
CN(C)c1cc[n+](CC(=O)N2CCCc3ccccc32)cc1,-0.7,-0.5,-9.4,1.1,.,1.1
CCCNC(=O)/C(=C/c1cn(S(=O)(=O)N(C)C)c2ccccc12)NC(=O)c1ccc(OC)cc1,-0.9,-1.2,2.8,1,.,0.5
O=S(=O)(NCCOc1ccccc1)c1ccc2ccccc2c1,-0.1,0.2,-2.8,1,18.4,-2.6
CC(=O)c1sc(N/N=C\c2ccccc2O)nc1C,0.0,-0.6,68.2*,0.3,.,0.2
Cc1ccc(OCC(=O)O/N=C(\N)c2ccccn2)cc1,-0.6,-0.1,15.6,0.8,.,-1.3
COCc1nnc(NC(=O)c2sc3ccccc3c2Cl)s1,0.1,0.3,63.3*,0.4,4.4,0.6
SMILES,ABCB1 block,DTT redox prof,FLuc inh counter,FLuc act counter,Measles CPE,ABCG2 inh
Cc1ccc(C)n1-c1ccc(C(=O)NN=C2CCCC2)cc1,-0.3,-0.6,8.4,0.9,.,-0.7
CCOC(=O)CSc1nc2cc(C(=O)N3CCCC3)ccc2c(=O)n1Cc1ccccc1,10.8,0.1,-0.4,1,24.6*,31.1
CCOc1ccc(NC(=O)Nc2ccc3c(c2)N(C)C(=O)CS3)cc1,-0.3,-0.2,6.7,0.9,41.1*,-0.6
Cc1nnc(NC(=O)c2sc3ccccc3c2Cl)s1,0.0,0.1,96.7*,0,12.1,-0.3
CN(C)c1ccc(NC(=O)c2sc(SCC(=O)Nc3ccc(Br)cc3)nc2N)cc1,-0.2,2.4,-3.5,1,16.1,0.4
O=S(=O)(NCc1ccccc1)c1cccc2cccnc12,0.2,0.2,-1.7,1,43.4*,2.1
CCOC(=O)Cc1csc(NC(=O)/C=C\c2ccccc2Cl)n1,0.6,1.5,55.6*,0.4,.,2.8
CCOC(=O)c1c(-c2ccc(F)cc2)csc1NC(=O)c1c(-c2ccccc2)noc1C,0.6,0.6,-6.0,1.1,67.0*,5.2
O=C(COc1ccc(Cl)cc1Cl)Nc1c(-c2cccs2)nc2ccccn12,2.1,0.2,-2.9,1,2.8,13.9
Cc1ccc(C=Nc2ccccc2C(N)=O)o1,-0.1,-0.2,53.9*,0.5,4.9,0.6
CCOc1ccccc1CN1CCN(CCCn2cccn2)CC1CCO (configuration not stated),0.8,-0.1,-5.0,1.1,.,3.9
Cc1ccc(C(=O)/C=C/Nc2ccc3c(c2)OCO3)cc1,0.4,1.3,79.6*,0.2,3.6,3.0
COC(=O)c1ccc(C)c(NC(=O)c2c(-c3ccccc3)noc2C)c1,0.6,-2.1,-3.2,1,15.8,4.5
CN=c1scc(-c2ccco2)n1/N=C/c1ccc(O)c(O)c1,-0.1,-0.4,87.7*,0.1,.,0.5
CN=c1scc(C)n1/N=C/c1ccc2c(c1)OCO2,0.2,3.4,57.5*,0.4,1.5,1.3
Cc1ccc(NC(=O)c2cc(N3C(=O)CCC3=O)ccc2N2CCCCC2)cc1,0.1,-0.3,-1.6,1,.,2.4
Cc1nc(-c2ccc(NC(=O)c3ccccc3)cc2)cs1,-0.4,-0.4,87.7*,0.1,.,0.5
Oc1ccc(/C=N/NC(=S)N/N=C/c2ccc(O)cc2)cc1,-0.4,-0.8,95.8*,0,.,-1.0
O=C1CCC(=O)N1c1ccc(-c2nc3ccccc3s2)cc1,0.4,-0.8,87.6*,0.1,.,4.7
COc1ccccc1/C=C/C=N/n1c(-c2cc(C)[nH]n2)n[nH]c1=S,0.2,0.0,17.2,0.8,56.5*,0.6
CCCC(c1nnnn1Cc1ccco1)N1CCN(C(=O)c2ccco2)CC1 (configuration not stated),0.1,0.0,-2.8,1,44.0*,-0.1
